# From paper PMC4629852 (Nature chemical biology, 2015)
# pIC50, pKd: −log10 of the molar value.
# Columns and labels:
# ERRα [1] = target: T1, ERRα (Homo sapiens, UniProt P11474); experiment: ERRα degradation in MCF-7 cells by immunoblotting; format: cell-based
# T1 sequence (P11474 1-423): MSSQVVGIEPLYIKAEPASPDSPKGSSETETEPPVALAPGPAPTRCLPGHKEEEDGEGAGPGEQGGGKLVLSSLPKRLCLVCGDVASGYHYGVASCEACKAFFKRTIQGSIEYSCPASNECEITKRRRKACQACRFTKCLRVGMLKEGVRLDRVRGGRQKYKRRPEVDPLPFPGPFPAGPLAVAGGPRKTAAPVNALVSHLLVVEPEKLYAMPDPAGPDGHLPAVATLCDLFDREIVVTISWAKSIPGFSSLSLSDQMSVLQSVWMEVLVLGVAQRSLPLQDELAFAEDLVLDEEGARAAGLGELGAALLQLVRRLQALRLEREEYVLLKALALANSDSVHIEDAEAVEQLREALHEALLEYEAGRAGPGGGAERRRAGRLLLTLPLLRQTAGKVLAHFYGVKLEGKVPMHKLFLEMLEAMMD
# How it was run: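 MCF7 cells were grown in DMEM/F12 + 10% FBS at 37 °C, 5% CO₂. They were seeded at 70% confluency, attached overnight, then treated with test compound for 8 h. An optional 1 h pretreatment with 1 μM epoxomicin preceded compound. Lysates were BCA-normalised, run on 4–12% gels, transferred to PVDF, milk-blocked and probed overnight with anti-ERRα.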
# VHL complex = VHL complex (Homo sapiens, UniProt P40337); experiment: Competitive binding fluorescence polarization vs HIF1α-derived peptide
# RIPK2 [2] = target: T2, RIPK2 (Homo sapiens, UniProt O43353); experiment: RIPK2 degradation in THP-1 monocytes by immunoblotting; format: cell-based
# How it was run: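 THP-1 cells were cultured in RPMI 1640 + 10% FBS at 37 °C, 5% CO₂. Cells (5 × 10⁶) were treated with a dose range for 16 h, or at 30 nM for a time course. Options were a 1 h pretreatment with 1 μM epoxomicin, or washout after 4 h with PBS washes and fresh medium. RIPK2 was detected by western blot.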
# HIF1α = experiment: ODD-luciferase assay of HIF1α processing by VHL; format: cell-based
# THP-1 cells = experiment: Cellular toxicity; format: cell-based, human; settings: any concentration, Supplementary Fig. 7
# [3] = target: VHL-RIPK2 ternary complex (Homo sapiens, UniProt O43353+P40337); format: binding; settings: THP-1 lysate
# How it was run: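 THP-1 lysate in Tris/glycerol/MgCl₂/NaCl/vanadate/0.008% NP40 buffer was adjusted to 5 mg ml⁻¹. Lysate (10 mg protein) was incubated with compound at 3, 30 or 300 nM, or DMSO, for 2 h at 4 °C. It was then captured for 2 h at 4 °C on anti-VHL or IgG1κ control agarose beads. Eluates were analysed by immunoblot and LC-MS, as log₂ fold changes over replicates (≥2 unique peptides).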
# RIPK2 [4] = target: RIPK2 (Homo sapiens, UniProt O43353+P40337); experiment: In vitro ubiquitination in reconstituted E1-E2-VHL cascade; format: biochemical
# How it was run: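 Three-stage reaction at room temperature. First, RIPK2 (500 nM final) was autophosphorylated with [³²P]γ-ATP for 10 min in Tris/KCl/Mg/Mn/DTT buffer, pH 7.5. Ubiquitination buffer (2 mM ATP) was then added with VHL (250 nM final) and test compound at various concentrations. Separately, UbE1 (25 nM), Ubc4 (250 nM) and ubiquitin (116 μM) were precharged. The mixtures were combined and quenched over time. ³²P was converted to moles of RIPK2 (five phosphopeptides) and compared with moles of compound.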
# MAPKAPK3 [5] = target: T3, MAPKAPK3 (Homo sapiens, UniProt Q16644); experiment: Kinobeads competition binding; settings: below the limit of detection
# RIPK2 [6] = target: T2, RIPK2; experiment: Expression proteomics in THP-1 cells; format: cell-based; settings: THP-1, 30 nM, 6, 18 and 24 h
# MAPKAPK3 [7] = target: T3, MAPKAPK3; experiment: Expression proteomics in THP-1 cells; format: cell-based; settings: THP-1, 30 nM; of ~7,000 proteins only RIPK2 and MAPKAPK3
# How it was run: (§1)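 THP-1 cells were seeded at 3 × 10⁶ cells/well in RPMI1640 + 10% heat-inactivated FBS. They were exposed to 30 nM test compound for 6, 18 or 24 h; the 18 h arm was run in biological duplicate. Cells were collected on ice, washed twice in cold PBS, snap-frozen and SDS-lysed. Proteins were reduced, alkylated, gel-separated, trypsin-digested and quantified proteome-wide by LC-MS/MS.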
# RIPK3, ABL and TESK = experiment: Expression proteomics in THP-1 cells; format: cell-based, human; settings: THP-1, 30 nM
# How it was run: as §1
# ERRα [8] = target: T1, ERRα; experiment: Expression proteomics in MCF-7 cells; format: cell-based; settings: MCF-7, 100 nM and 500 nM, 4, 8 or 24 h
# How it was run: (§2)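 MCF-7 cells were plated 1 day before treatment at 1 × 10⁶ cells/well in MEM + 10% FBS + 1% NEAA + sodium pyruvate. They were treated in biological duplicate for the indicated times, scraped into ice-cold PBS and lysed in 2% SDS (95 °C, 3 min). Benzonase digestion followed (37 °C, 1.5 h), then BCA. Proteins were reduced with DTT, alkylated with iodoacetamide, gel-separated, trypsin-digested and quantified by LC-MS/MS.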
# BCR = target: T4, BCR (Homo sapiens, UniProt P11274); experiment: Expression proteomics in MCF-7 cells; format: cell-based; settings: MCF-7, 500 nM, prolonged incubation, P < 0.05
# T4 sequence (P11274 1-1271): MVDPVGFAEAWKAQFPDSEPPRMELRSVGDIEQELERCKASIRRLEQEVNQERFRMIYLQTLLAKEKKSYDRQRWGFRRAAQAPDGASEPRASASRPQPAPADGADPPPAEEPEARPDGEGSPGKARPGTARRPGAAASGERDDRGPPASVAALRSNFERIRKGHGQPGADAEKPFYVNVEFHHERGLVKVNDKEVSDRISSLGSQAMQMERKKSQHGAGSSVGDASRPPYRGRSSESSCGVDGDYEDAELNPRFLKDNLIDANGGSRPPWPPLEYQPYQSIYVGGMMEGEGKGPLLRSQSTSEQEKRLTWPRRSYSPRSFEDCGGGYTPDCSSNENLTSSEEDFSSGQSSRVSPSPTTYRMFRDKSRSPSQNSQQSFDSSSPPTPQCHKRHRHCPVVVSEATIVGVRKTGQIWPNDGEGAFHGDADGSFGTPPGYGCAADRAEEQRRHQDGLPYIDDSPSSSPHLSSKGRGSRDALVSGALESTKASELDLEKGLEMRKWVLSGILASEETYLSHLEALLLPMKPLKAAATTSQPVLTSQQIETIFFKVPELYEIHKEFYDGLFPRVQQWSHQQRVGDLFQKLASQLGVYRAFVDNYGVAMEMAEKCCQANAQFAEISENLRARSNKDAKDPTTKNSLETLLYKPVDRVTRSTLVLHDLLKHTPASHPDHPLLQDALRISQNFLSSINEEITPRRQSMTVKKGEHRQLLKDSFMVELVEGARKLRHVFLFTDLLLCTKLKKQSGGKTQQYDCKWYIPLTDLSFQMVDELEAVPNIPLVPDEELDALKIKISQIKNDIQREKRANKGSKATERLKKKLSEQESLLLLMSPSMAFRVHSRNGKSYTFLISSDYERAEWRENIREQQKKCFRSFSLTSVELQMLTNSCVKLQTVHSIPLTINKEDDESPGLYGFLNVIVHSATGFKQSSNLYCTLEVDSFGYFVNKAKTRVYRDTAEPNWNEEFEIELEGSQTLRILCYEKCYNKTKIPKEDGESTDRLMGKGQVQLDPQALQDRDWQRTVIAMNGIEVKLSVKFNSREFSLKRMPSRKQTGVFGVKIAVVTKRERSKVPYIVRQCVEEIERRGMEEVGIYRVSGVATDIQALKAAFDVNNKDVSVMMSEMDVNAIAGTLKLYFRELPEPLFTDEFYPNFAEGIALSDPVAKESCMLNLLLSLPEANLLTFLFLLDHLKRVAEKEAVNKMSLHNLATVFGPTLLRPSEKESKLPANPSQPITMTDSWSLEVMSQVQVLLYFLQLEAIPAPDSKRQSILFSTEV
# How it was run: as §2
# ERRα [9] = target: T5, ERRα (Mus musculus, UniProt O08580); experiment: In vivo ERRα knockdown in mouse tissues, western blotting; settings: mice, 100 mg/kg i.p. every 8 h, four doses, ~5 h after last dose, vs vehicle
# T5 sequence (O08580 1-422): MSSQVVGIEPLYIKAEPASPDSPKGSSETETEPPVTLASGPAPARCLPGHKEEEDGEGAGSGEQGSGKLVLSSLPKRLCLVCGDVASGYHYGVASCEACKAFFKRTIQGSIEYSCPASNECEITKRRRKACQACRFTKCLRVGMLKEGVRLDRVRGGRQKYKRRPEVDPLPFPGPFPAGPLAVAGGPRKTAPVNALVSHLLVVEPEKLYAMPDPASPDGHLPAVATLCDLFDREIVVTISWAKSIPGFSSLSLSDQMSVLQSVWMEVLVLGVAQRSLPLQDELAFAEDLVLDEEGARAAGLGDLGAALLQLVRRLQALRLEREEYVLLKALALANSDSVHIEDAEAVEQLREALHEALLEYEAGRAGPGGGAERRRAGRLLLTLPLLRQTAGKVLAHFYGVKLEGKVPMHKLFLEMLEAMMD
# ERRα [10] = target: T1, ERRα; experiment: In vivo ERRα knockdown in MDA-MB-231 tumor xenografts in mice, western blotting; settings: 100 mg/kg i.p. every 8 h, four doses, ~5 h after last dose, vs vehicle
smiles,measurement,setting,value
COc1cc(/C=C2\SC(=O)N(CCOCCC(=O)N[C@H](C(=O)N3C[C@@H](O)C[C@H]3C(=O)NCc3ccc(-c4scnc4C)cc3)C(C)(C)C)C2=O)ccc1Oc1ccc(C#N)cc1C(F)(F)F [PROTAC_ERRα_epi],reduction of ERRα protein levels,"ERRα [1]; MCF-7, at concentrations at which the active PROTAC reduced ERRα levels by 50%",~ 20%
Cc1ncsc1-c1ccc(CNC(=O)[C@@H]2C[C@@H](O)CN2C(=O)[C@@H](NC(=O)COCCOCCOCCOCCOc2cc3nccc(Nc4ccc5scnc5c4)c3cc2S(=O)(=O)C(C)(C)C)C(C)(C)C)cc1 [PROTAC_RIPK2],pIC50,VHL complex; competition with HIF1α-derived peptide for VHL complex,6.18
same,window between RIPK2 degradation and modulation of endogenous VHL function,RIPK2 [2]; RIPK2 degradation vs ODD-luciferase,"> 1,000 fold"
same,earliest time at which RIPK2 degradation was observed,"RIPK2 [2]; THP-1, 30 nM",1 h
same,time at which RIPK2 degradation was nearly complete,"RIPK2 [2]; THP-1, 30 nM",4 h
same,time for protein levels to recover to pre-treatment levels after removal,"RIPK2 [2]; THP-1, 4 h pretreatment with 30 nM, washout",≤ 24 h
same,RIPK2 protein levels at high concentration (hook effect),"RIPK2 [2]; THP-1, 16 h, 30 μM",returning to basal levels
same,Dmax,"RIPK2 [2]; THP-1, 16 h, at concentrations of 10 nM and higher",> 95%
same,stabilization of HIF1α (ODD-luciferase),HIF1α; 30 μM,modest stabilization of HIF1α
same,effect on ODD-luciferase levels,HIF1α; concentrations up to 3 μM,no effect
same,cellular toxicity,THP-1 cells,No cellular toxicity
same,co-recruitment of RIPK2 over background,[3]; 30 nM,up to 16 fold
same,change of RIPK2 enrichment,[3]; 300 nM versus 30 nM,reduced by two-fold
same,stoichiometry (modified RIPK2 to PROTAC),"RIPK2 [4]; 2.0 pmol PROTAC, final time point",2.0
same,modified RIPK2,"RIPK2 [4]; 2.0 pmol PROTAC, final time point (35 min), 500 nM RIPK2",4.0 pmol
same,pKd,MAPKAPK3 [5],< 5.52
same,RIPK2 levels,RIPK2 [6],induced the degradation of RIPK2 from 6 h onwards
same,MAPKAPK3 levels,MAPKAPK3 [7],significantly degraded
same,"levels of other kinases bound (RIPK3, ABL and TESK)","RIPK3, ABL and TESK",not degraded
COc1cc(/C=C2\SC(=O)N(CCOCCC(=O)N[C@H](C(=O)N3C[C@H](O)C[C@H]3C(=O)NCc3ccc(-c4scnc4C)cc3)C(C)(C)C)C2=O)ccc1Oc1ccc(C#N)cc1C(F)(F)F [PROTAC_ERRα],decrease in normalized ERRα levels,"ERRα [1]; MCF-7, 1 h pretreatment with 1 μM epoxomicin",5%
same,maximal level of degradation (Dmax),"ERRα [1]; MCF-7 cells, 8 h",86%
same,stabilization of HIF1α (ODD-luciferase),HIF1α; concentrations up to 30 μM,did not stabilize HIF1α
same,ERRα levels,ERRα [8],decreased levels of ERRα
same,BCR levels,BCR,downregulated
same,reduction of ERRα levels in heart,ERRα [9],approximately 44%
same,reduction of ERRα levels in kidney,ERRα [9],approximately 44%
same,reduction of ERRα levels in MDA-MB-231 tumors,ERRα [10],~39%
Cc1ncsc1-c1ccc(CNC(=O)[C@H]2C[C@H](O)CN2C(=O)[C@@H](NC(=O)COCCOCCOCCOCCOc2cc3nccc(Nc4ccc5scnc5c4)c3cc2S(=O)(=O)C(C)(C)C)C(C)(C)C)cc1 [PROTAC_RIPK2_epi],binding to VHL,VHL complex; concentrations up to 10 μM,no binding to VHL
same,degradation of RIPK2,"RIPK2 [2]; THP-1 cells, Supplementary Fig. 6f",no degradation of RIPK2
same,enrichment of RIPK2 in VHL immunoprecipitate,[3],did not influence the immune-captured proteins or enrich RIPK2 levels
same,ubiquitination of RIPK2,"RIPK2 [4]; any concentration (50, 100, 200 nM), up to 35 min",unable to induce ubiquitination
same,RIPK2 levels,RIPK2 [6],neither the PROTAC_RIPK2_epi nor the RIPK2 ligand affected RIPK2 levels
